Data on 35 compounds can be found in ChEMBL document CHEMBL1124984, “Benzophenone dicarboxylic acid antagonists of leukotriene B4. 2. Structure-activity relationships of the lipophilic side chain” (J Med Chem, 1990).

For experiment [1], the target named is T1, Leukotriene B4 receptor (Homo sapiens) (UniProt Q9NPC1+Q15722). Description: Antagonistic activity against Leukotriene B4 receptor by using [3H]- LTB4 as a radioligand at a concentration of 10e-8 M. The experiment is classed as functional. The gist of the method:
(§1)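 Neutrophil suspensions (≥90% neutrophils, ≥90% viable) at 2 × 10^7 cells/mL in Hanks' balanced salt solution with 0.1% ovalbumin. Cells were incubated 10 min at 4 °C with compound in DMSO and [3H]LTB4 added as a 2.65 nM solution. Cells were spun 2 min through dibutyl/dinonyl phthalate (7:2) and the pellet counted by scintillation. Nonspecific binding was measured with >2000-fold excess unlabeled ligand. Results are % inhibition of specific binding, mean of ≥3 replicates.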

In experiment [2] the target is T1, Leukotriene B4 receptor (Homo sapiens). Description: Antagonistic activity against Leukotriene B4 receptor by using [3H]- LTB4 as a radioligand at a concentration of 10e-6 M. It is filed as functional. The method, boiled down: as §1
For experiment [3] the target is unchanged. Description: Antagonistic activity against Leukotriene B4 receptor by using [3H]- LTB4 as a radioligand at a concentration of 10e-5 M. The experiment is classed as functional. The gist of the method: as §1
Experiment [4] has the same target. The experiment in a line: Antagonistic activity against Leukotriene B4 receptor by using [3H]- LTB4 as a radioligand at a concentration of 10e-7 M. The experiment is classed as functional. The method, boiled down: as §1
Experiment [5] has as its target T2, Leukotriene B4 receptor 1 (Homo sapiens, UniProt Q15722). The experiment in a line: Inhibition of binding of B4 (LTB4) to Leukotriene B4 receptor on intact human neutrophils at a concentration of 10e -8M. The method, boiled down: as §1
Experiment [6] concerns the target T2, Leukotriene B4 receptor 1. Description: Inhibition of binding of B4 (LTB4) to its Leukotriene B4 receptor on intact human neutrophils at a concentration of 10e -7M. The method, boiled down:
as §1

Experiment [7] deals with T2, Leukotriene B4 receptor 1. Description: Inhibition of specific binding of [3H]LTB4 to Leukotriene B4 receptor in human neutrophils.

T1 sequence (Q15722 whole entry, looked up): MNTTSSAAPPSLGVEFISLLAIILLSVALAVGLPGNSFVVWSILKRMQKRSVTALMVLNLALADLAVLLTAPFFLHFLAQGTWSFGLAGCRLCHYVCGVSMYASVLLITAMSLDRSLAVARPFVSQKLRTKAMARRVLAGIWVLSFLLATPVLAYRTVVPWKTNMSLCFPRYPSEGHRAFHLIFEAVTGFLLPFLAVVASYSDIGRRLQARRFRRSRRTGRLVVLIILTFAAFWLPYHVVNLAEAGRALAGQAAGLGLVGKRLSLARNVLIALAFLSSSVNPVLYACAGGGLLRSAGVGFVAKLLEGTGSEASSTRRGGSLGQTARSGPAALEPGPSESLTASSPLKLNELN
T1 sequence (Q9NPC1 whole entry, looked up): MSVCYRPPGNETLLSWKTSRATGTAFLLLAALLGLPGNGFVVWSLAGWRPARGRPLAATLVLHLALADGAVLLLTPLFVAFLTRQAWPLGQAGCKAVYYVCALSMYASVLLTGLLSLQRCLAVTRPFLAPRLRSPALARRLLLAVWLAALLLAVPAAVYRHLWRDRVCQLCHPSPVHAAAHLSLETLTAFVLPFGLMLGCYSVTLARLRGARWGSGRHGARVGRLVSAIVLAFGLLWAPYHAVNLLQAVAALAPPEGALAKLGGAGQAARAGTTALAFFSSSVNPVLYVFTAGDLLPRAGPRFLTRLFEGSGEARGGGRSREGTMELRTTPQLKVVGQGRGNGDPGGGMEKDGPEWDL
T2 sequence (Q15722 whole entry): as the sequence (Q15722 whole entry, looked up) above

In the case of `COc1ccc(C#CCCCCOc2ccc(C(=O)c3cccc(C(=O)O)c3)cc2CCC(=O)O)cc1`, the inhibition was determined as 9% in experiment [1], 90% in experiment [2], 100% in experiment [3] and 45% in experiment [4].
Take `CCCCCCCCCCCCCCOc1ccc(C(=O)c2cccc(C(=O)O)c2)cc1CCC(=O)O`: the inhibition was determined as 29% in experiment [2], 73% in experiment [3], 0% in experiment [5] and 0% in experiment [6].
On to `COc1ccccc1/C=C/CCCCOc1ccc(C(=O)c2cccc(C(=O)O)c2)cc1CCC(=O)O`, for which the inhibition was determined as 25% in experiment [1], 100% in experiment [2], 100% in experiment [3] and 88% in experiment [4].
`CCOc1ccc(C(=O)c2cccc(C(=O)O)c2)cc1CCC(=O)O`: the inhibition in experiment [2], in experiment [3], in experiment [5] and in experiment [6] was 0% in each case.
On to `COc1cccc(/C=C/CCCCOc2ccc(C(=O)c3cccc(C(=O)O)c3)cc2CCC(=O)O)c1`, for which the inhibition in experiment [1] turned out to be 13%; in experiment [2], 91%; in experiment [3] it was 99%; in experiment [4] it was 49%.
For the compound `C[S+]([O-])c1ccc(/C=C/CCCCOc2ccc(C(=O)c3cccc(C(=O)O)c3)cc2CCC(=O)O)cc1` (stereo not drawn), the inhibition stood at 36% in experiment [1], 95% in experiment [2], 99% in experiment [3] and 86% in experiment [4].
In the case of `CSc1ccc(/C=C/CCCCOc2ccc(C(=O)c3cccc(C(=O)O)c3)cc2CCC(=O)O)cc1`, the results for the inhibition in experiment [2], in experiment [3] and in experiment [4] were 79%, 100% and 18%, respectively.
Regarding `O=C(O)CCc1cc(C(=O)c2cccc(C(=O)O)c2)ccc1OCCCCCCc1ccccc1`, the inhibition in experiment [2] was found to be 85%; in experiment [3] it was 100%; in experiment [5], 14%; in experiment [6] it was 36%.
Regarding `COc1ccc(C(=O)c2cccc(C(=O)O)c2)cc1CCC(=O)O`, the inhibition in experiment [2] came to 7%; in experiment [3], 0%.
On the same counts, the results for `O=C(O)CCc1cc(C(=O)c2cccc(C(=O)O)c2)ccc1OCCc1ccccc1` are 3% and 37%.
As to `O=C(O)CCc1cc(C(=O)c2cccc(C(=O)O)c2)ccc1OCCCC[S+]([O-])c1ccccc1` (stereo not drawn), the inhibition in experiment [2] came to 0%; in experiment [3], 22%.
`CCCCCCCCOc1ccc(C(=O)c2cccc(C(=O)O)c2)cc1CCC(=O)O`: the inhibition was 35% in experiment [2], 87% in experiment [3], 0% in experiment [5] and 0% in experiment [6].
Take `CC(=O)c1ccc(CCCCCCOc2ccc(C(=O)c3cccc(C(=O)O)c3)cc2CCC(=O)O)cc1`: the inhibition in experiment [1] is 11%; in experiment [2] it was 90%; in experiment [4], 46%.
Consider `COc1ccc(/C=C/CCCCOc2ccc(C(=O)c3cccc(C(=O)O)c3)cc2CCC(=O)O)c(OC)c1`, for which the inhibition in experiment [1] is 20%; in experiment [2], 96%; in experiment [3], 100%; in experiment [4], 66%.
As for `O=C(O)CCc1cc(C(=O)c2cccc(C(=O)O)c2)ccc1OCCCCCCCCCCc1ccccc1`, the inhibition in experiment [1] is 0%; in experiment [4] it was 28%.
For `CCCCCCCCCCOc1ccc(C(=O)c2cccc(C(=O)O)c2)cc1CCC(=O)O`, the inhibition in experiment [2] was determined as 60%; in experiment [3], 95%; in experiment [6] it was 7%.
On to `Cc1ccc(/C=C/CCCCOc2ccc(C(=O)c3cccc(C(=O)O)c3)cc2CCC(=O)O)cc1`, for which the results for the inhibition in experiment [1], in experiment [2] and in experiment [4] were 24%, 96% and 73%, respectively.
Regarding `COc1ccc(/C=C\CCCCOc2ccc(C(=O)c3cccc(C(=O)O)c3)cc2CCC(=O)O)cc1`, the inhibition in experiment [1] was found to be 0%; in experiment [2], 76%; in experiment [3] it was 90%; in experiment [4] it was 31%.
Turning to `O=C(O)CCc1cc(C(=O)c2cccc(C(=O)O)c2)ccc1OCCCc1ccccc1`, the inhibition was found to be 19% in experiment [2] and 60% in experiment [3].
Consider `O=C(O)CCc1cc(C(=O)c2cccc(C(=O)O)c2)ccc1OCCCCCCc1ccc(F)cc1`, for which the inhibition is 6% in experiment [1], 77% in experiment [2], 100% in experiment [3] and 22% in experiment [4].
The like results for `O=C(O)CCc1cc(C(=O)c2cccc(C(=O)O)c2)ccc1OCCCC/C=C/c1ccccc1` were, in that order, 3%, 92%, 100% and 34%.
Regarding `COc1ccc(/C=C/CCCCOc2ccc(C(=O)c3cccc(C(=O)O)c3)cc2CCC(=O)O)cc1`, the inhibition in experiment [1] was determined as 40%; in experiment [2], 95%; in experiment [3], 100%; in experiment [4] it was 88%. Besides, the IC50 in experiment [7] amounted to 13.2 nM.
`CCCCCCOc1ccc(C(=O)c2cccc(C(=O)O)c2)cc1CCC(=O)O`: the inhibition in experiment [2] worked out at 10%; in experiment [3] it was 56%; in experiment [5], 0%; in experiment [6], 0%.
Take `O=C(O)CCc1cc(C(=O)c2cccc(C(=O)O)c2)ccc1OCCCCCCc1ccc(O)cc1`: the inhibition in experiment [1] came out at 6%; in experiment [2], 90%; in experiment [3], 100%; in experiment [4], 43%.
For the compound `O=C(O)CCc1cc(C(=O)c2cccc(C(=O)O)c2)ccc1OCCCCSc1ccccc1`, the results for the inhibition in experiment [2] and in experiment [3] were 29% and 89%, respectively.
The like results for `O=C(O)CCc1cc(C(=O)c2cccc(C(=O)O)c2)ccc1OCCCCS(=O)(=O)c1ccccc1` were, in that order, 4% and 18%.
In the case of `COc1ccc(CCCCCCOc2ccc(C(=O)c3cccc(C(=O)O)c3)cc2CCC(=O)O)cc1`, the inhibition in experiment [1] was determined as 18%; in experiment [2] it was 96%; in experiment [3], 100%; in experiment [4], 68%.
Turning to `COc1cccc(CCCCCCOc2ccc(C(=O)c3cccc(C(=O)O)c3)cc2CCC(=O)O)c1`, the inhibition in experiment [2] came out at 89%; in experiment [3] it was 95%; in experiment [4], 46%.
As for `O=C(O)CCc1cc(C(=O)c2cccc(C(=O)O)c2)ccc1OCCCCc1cccs1`, in experiment [3], the inhibition was found to be 72%.
Turning to `O=C(O)CCc1cc(C(=O)c2cccc(C(=O)O)c2)ccc1OCCCCc1ccccc1`, the inhibition in experiment [2] came out at 21%; in experiment [3], 78%.
Regarding `CS(=O)(=O)c1ccc(/C=C/CCCCOc2ccc(C(=O)c3cccc(C(=O)O)c3)cc2CCC(=O)O)cc1`, the inhibition in experiment [1] was 31%; in experiment [2], 89%; in experiment [3], 98%; in experiment [4], 60%.
For the compound `O=C(O)CCc1cc(C(=O)c2cccc(C(=O)O)c2)ccc1OCCCCOc1ccccc1`, the results for the inhibition in experiment [2] and in experiment [3] were 16% and 67%, respectively.
For `COc1ccccc1CCCCCCOc1ccc(C(=O)c2cccc(C(=O)O)c2)cc1CCC(=O)O`, the inhibition in experiment [1] worked out at 5%; in experiment [2], 91%; in experiment [3], 100%; in experiment [4], 3%.
The like results for `O=C(O)CCc1cc(C(=O)c2cccc(C(=O)O)c2)ccc1OCCCCCCc1ccc(Cl)cc1` were, in that order, 15%, 93%, 100% and 42%.
As to `O=C(O)CCc1cc(C(=O)c2cccc(C(=O)O)c2)ccc1OCc1ccccc1`, the inhibition in experiment [2] worked out at 3%; in experiment [3] it was 31%.

One may read the inhibition as the relative decrease from the control value, in per cent. As usually defined, the IC50 is the concentration that gives 50% inhibition. High values mean a need for much substance, low ones inhibition by little substance.
